# Reference: ChEMBL document CHEMBL1275449, “Potent in vitro antifungal activities of naturally occurring acetylenic acids” (Antimicrob Agents Chemother, 2008)
# The source made the active and inactive calls. The rule behind the calls is not given here.
# Tests used:
# [1] = test system: Candida albicans; test: Antifungal activity against Candida albicans ATCC 90028 at 178.6 uM after 48 hrs by CLSI method; assay type: functional, organism-based
# Outline: (§1)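 Candida inocula came from 24–72-h SD agar colonies suspended in saline. They were diluted by OD630 standard curve into RPMI 1640 (0.2% dextrose, 0.03% glutamine, 0.165 M MOPS, pH 7.0) to 1.5 × 10³ CFU/ml. Compounds were run as 11 twofold dilutions in 20% DMSO-saline, in duplicate, at 35°C for 48 h, with OD530 read before and after. Percent growth at the top concentration, IC50, MIC, and MFC (SD agar plating) were derived.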
# [2] = test system: Trichophyton rubrum; test: Antifungal activity against Trichophyton rubrum ATCC MYA-4438 at 178.6 uM after 5 days by CLSI method; assay type: functional, organism-based
# [3] = test system: Trichophyton mentagrophytes; test: Antifungal activity against Trichophyton mentagrophytes ATCC MYA-4439 by CLSI method; assay type: functional, organism-based
# Outline: (§2)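 Growth scraped from 1- to 6-week-old potato dextrose slants and filtered through Miracloth. Diluted in 5% Alamar blue-RPMI 1640 (MOPS pH 7.0) to 2.7 × 10⁴ CFU/ml. Eleven twofold dilutions in duplicate. Fluorescence at 544 nm excitation/590 nm emission read before and after 35°C, 5 days. IC50 fitted from percent growth. MIC taken as no detectable growth; MFC from clear or blue wells plated on PD agar.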
# [4] = test system: Aspergillus fumigatus; test: Antifungal activity against Aspergillus fumigatus ATCC 90906 at 178.6 uM after 48 hrs by CLSI method; assay type: functional, organism-based
# [5] = test system: Cryptococcus neoformans; test: Antifungal activity against Cryptococcus neoformans ATCC 66031 after 72 hrs by CLSI method; assay type: functional, organism-based; settings: ATCC 66031, 72 h
# Outline: (§3)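 SD broth replaced RPMI because growth in RPMI was poor; other CLSI conditions were kept. Inoculum was 1.5 × 10³ CFU/ml from colonies on SD agar, checked by plating. Twofold serial dilutions (11 concentrations) in 20% DMSO-saline were tested in duplicate. OD530 was read before and after incubation at 35°C for 72 h. Percent growth gave IC50; the MIC is the lowest concentration with no detectable growth.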
# [6] = test system: BT-549; test: Cytotoxicity against human BT549 cells up to 32 uM by neutral red method; assay type: cell-based
# Outline: (§4)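 Neutral red uptake cytotoxicity, top concentration 32 μM.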
# [7] = test system: Candida albicans; test: Antifungal activity against Candida albicans ATCC 60193 at 178.6 uM after 48 hrs by CLSI method; assay type: functional, organism-based; outline: as §1
# [8] = test system: SK-OV-3; test: Cytotoxicity against human SKOV3 cells up to 32 uM by neutral red method; assay type: cell-based; outline: as §4
# [9] = test system: Trichophyton rubrum; test: Antifungal activity against Trichophyton rubrum ATCC 10218 at 178.6 uM after 5 days by CLSI method; assay type: functional, organism-based
# [10] = test system: Aspergillus flavus; test: Antifungal activity against Aspergillus flavus ATCC 204304 at 178.6 uM after 48 hrs by CLSI method; assay type: functional, organism-based
# [11] = test system: Candida albicans; test: Antifungal activity against Candida albicans ATCC 32354 at 178.6 uM after 48 hrs by CLSI method; assay type: functional, organism-based; outline: as §1
# [12] = test system: SK-MEL; test: Cytotoxicity against human SK-MEL cells up to 32 uM by neutral red method; assay type: cell-based; outline: as §4
# [13] = test system: Pichia kudriavzevii; test: Antifungal activity against Candida krusei ATCC 6258 after 48 hrs by CLSI method; assay type: functional, organism-based; settings: ATCC 6258, 48 h; outline: as §1
# [14] = test system: Aspergillus niger; test: Antifungal activity against Aspergillus niger ATCC 16404 at 178.6 uM after 48 hrs by CLSI method; assay type: functional, organism-based
# [15] = test system: Candida tropicalis; test: Antifungal activity against Candida tropicalis ATCC 750 at 178.6 uM after 48 hrs by CLSI method; assay type: functional, organism-based
# Outline: (§5)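 Yeast suspensions made from 3-5 colonies off 24-72 h SD agar plates in saline. They were diluted by OD630 standard curve in RPMI 1640 (0.2% dextrose, 0.03% glutamine, 0.165 M MOPS, pH 7.0) to 1.5 × 10³ CFU/ml. Twofold dilutions (11 concentrations, 20% DMSO-saline) run in duplicate. OD530 read before and after 35°C, 48 h. Line values are top test concentrations; no-growth endpoints give MIC/MFC.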
# [16] = test system: Trichophyton rubrum; test: Antifungal activity against Trichophyton rubrum ATCC 10218 by CLSI method; assay type: functional, organism-based; outline: as §2
# [17] = test system: Candida parapsilosis; test: Antifungal activity against Candida parapsilosis ATCC 22019 at 178.6 uM after 48 hrs by CLSI method; assay type: functional, organism-based; outline: as §5
# [18] = test system: Candida albicans; test: Antifungal activity against Fluconazole resistant Candida albicans isolate 17 at 178.6 uM after 48 hrs by CLSI method; assay type: functional, organism-based
# Outline: (§6)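 Candida in CLSI broth microdilution. Saline colony suspension set to 1.5 × 10³ CFU/ml (final) in MOPS-buffered RPMI 1640, pH 7.0. Test agent given as twofold serial dilutions in 20% DMSO-saline, duplicate wells. 35°C for 48 h. Growth read as OD530 before and after incubation. Percent inhibition scored at the highest test concentration.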
# [19] = test system: LLC-PK1; test: Cytotoxicity against pig LLC-PK1 cells up to 32 uM by neutral red method; assay type: cell-based, Sus scrofa; outline: as §4
# [20] = test system: Aspergillus fumigatus; test: Antifungal activity against Aspergillus fumigatus ATCC 204305 at 178.6 uM after 48 hrs by CLSI method; assay type: functional, organism-based
# [21] = test system: Candida albicans; test: Antifungal activity against Candida albicans ATCC 14053 at 178.6 uM after 48 hrs by CLSI method; assay type: functional, organism-based
# [22] = test system: Nakaseomyces glabratus; test: Antifungal activity against Candida glabrata ATCC 90030 at 178.6 uM after 48 hrs by CLSI method; assay type: functional, organism-based; outline: as §1
# [23] = test system: KB; test: Cytotoxicity against human KB cells up to 32 uM by neutral red method; assay type: cell-based; outline: as §4
# [24] = test system: Trichophyton mentagrophytes; test: Antifungal activity against Trichophyton mentagrophytes ATCC MYA-4439 at 178.6 uM after 5 days by CLSI method; assay type: functional, organism-based
# [25] = test system: Candida albicans; test: Antifungal activity against Fluconazole resistant Candida albicans isolate 1 at 178.6 uM after 48 hrs by CLSI method; assay type: functional, organism-based; outline: as §6
# [26] = test system: Vero; test: Cytotoxicity against African green monkey Vero cells up to 32 uM by neutral red method; assay type: cell-based; settings: chlorocebus sabaeus; outline: as §4
# [27] = test system: Trichophyton rubrum; test: Antifungal activity against Trichophyton rubrum ATCC MYA-4438 by CLSI method; assay type: functional, organism-based; outline: as §2
# [28] = test system: Cryptococcus neoformans; test: Antifungal activity against Cryptococcus neoformans ATCC 90113 at 178.6 uM after 72 hrs by CLSI method; assay type: functional, organism-based; outline: as §3
# [29] = test system: Candida albicans; test: Antifungal activity against Candida albicans ATCC 200955 at 178.6 uM after 48 hrs by CLSI method; assay type: functional, organism-based; outline: as §1
# [30] = test system: Cryptococcus neoformans; test: Antifungal activity against Cryptococcus neoformans ATCC 66031 at 178.6 uM after 72 hrs by CLSI method; assay type: functional, organism-based; outline: as §3
# [31] = test system: Trichophyton mentagrophytes; test: Antifungal activity against Trichophyton mentagrophytes ATCC 9533 at 178.6 uM after 5 days by CLSI method; assay type: functional, organism-based
structure (smiles),measurement,setting,value
CCCCCCCCC#CCCCCCCCC(=O)O,Activity,[1],inactive
same,Activity,[2],inactive
same,IC50,[3],> 179 µM
same,Activity,[4],inactive
same,IC50,[5],> 179 µM
same,Activity,[6],Non-toxic
same,Activity,[7],inactive
same,Activity,[8],Non-toxic
same,Activity,[9],inactive
same,Activity,[10],inactive
same,Activity,[11],inactive
same,Activity,[12],Non-toxic
same,IC50,[13],> 179 µM
same,Activity,[14],inactive
same,Activity,[15],inactive
same,IC50,[16],> 179 µM
same,Activity,[17],inactive
same,Activity,[18],inactive
same,Activity,[19],Non-toxic
same,Activity,[20],inactive
same,Activity,[21],inactive
same,Activity,[22],inactive
same,Activity,[23],Non-toxic
same,Activity,[24],inactive
same,Activity,[25],inactive
same,Activity,[26],Non-toxic
same,IC50,[27],80.2 µM
same,Activity,[28],inactive
same,Activity,[29],inactive
same,Activity,[30],inactive
same,Activity,[31],inactive
